Assay outcomes: PubChem BioAssay, several laboratories
MC4R barr agon = human MC4R agonism via beta-arrestin; hit rate 0.98% among 360,000; U2OS MC4R beta-arrestin complementation, luminescence; percent of melanotan II response, DMSO zero; P32245; activation, % at 8.9 µM;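 active means activation above a per-plate cutoff, the mean activation of sample wells on that plate plus 3 SD, cut at about 8% in these data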
Target sequence (P32245 whole entry, looked up): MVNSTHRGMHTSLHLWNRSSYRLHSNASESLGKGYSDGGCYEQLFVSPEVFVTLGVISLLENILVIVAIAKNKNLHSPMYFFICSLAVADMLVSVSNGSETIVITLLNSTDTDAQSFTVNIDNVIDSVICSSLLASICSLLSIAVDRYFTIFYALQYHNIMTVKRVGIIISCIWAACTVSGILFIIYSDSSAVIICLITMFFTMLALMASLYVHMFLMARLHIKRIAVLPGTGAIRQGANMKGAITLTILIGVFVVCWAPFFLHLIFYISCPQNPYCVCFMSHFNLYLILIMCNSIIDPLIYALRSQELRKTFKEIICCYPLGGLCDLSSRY
TMEM16A act = activates or potentiates the mouse TMEM16A chloride channel | hit rate 0.3% among 340,000 | AID 623877 | Q8BHY3 | B-score at 10 µM | HEK293 TMEM16A/YFP-H148Q/I152L, iodide quench fluorescence; stronger effect = lower value;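 active means fluorescence-ratio B-score plate-corrected deviation score at least 3 library SD below zero, with starting fluorescence score within 5 deviations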;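 further: channel opened by trigger with iodide after compound preincubation; score built on the fluorescence ratio of max minus min over baseline; more negative score means more quench and so TMEM16A activation or potentiation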
CSC inhib = cancer stem cell inhibition; AID 2717; inhibition, % at 7.5 µM; hit rate 1.1% among 300,000; cancer stem cell-like cells viability, luminescence; in the data active means inhibition above about 75%; tested in HMLE shEcad cells
MC4R antagonist = antagonists of human melanocortin 4 receptor (MC4R); P32245; MC4R-expressing cells, MTII-stimulated cAMP, LANCE TR-FRET; inhibition, % at 6.5 µM; hit rate 0.48% among 360,000;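 active means inhibition above its plate's cutoff, the mean of tested wells on that plate plus 3 SD, cut at about 29% in these data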
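system = U2OS cells with stable human MC4R expression | also added = Melanotan II challenge after compound preincubation | dosing = one concentration, 6.5 µM nominal | incubation = compound 30 min, challenge 1 h, detection 1 h | measured by = TR-FRET with Eu-cAMP and labeled anti-cAMP, 671 nm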
ANO1 block = blocks the mouse calcium-activated chloride channel TMEM16A; Q8BHY3; hit rate 1.2% among 310,000; HEK293 TMEM16A/YFP iodide influx fluorescence, ionomycin; AID 588511; normalized B-score (activity score, 25-100; higher = stronger inhibition) at 10 µM;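 active means ratio plate-corrected score three or more library SD toward inhibition, starting fluorescence score within five deviations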;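 further: score derived from kinetic fluorescence span divided by baseline fluorescence per well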
Beta cell apopt = blocks beta cell apoptosis | INS-1E cytokine-induced death, ATP luminescence, 48 h; percent of positive-control rescue, neutral wells zero | protection from apoptosis, % (no concentration beside the values) | hit rate 0.8% among 300,000;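 active means Every replicate reaches about 75%, or at least half do and their mean reaches it too, limit read from the data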;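 further: higher means more ATP so stronger rescue from cytokine killing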
Of the large screens only hits and unclear results are named; the others gave an inactive call. Rows were chosen to be rich in hits. Some 3.8% of all compounds tested hit in one or more screens of this group.

CSc1ccccc1NC(=O)CN(C)C(=O)C1CC(=O)N(C(C)c2ccccc2)C1 (stereo unspecified)	none (no result: CSC inhib, ANO1 block)
Cc1nn(Cc2c(Cl)cccc2Cl)c(C)c1NC(=O)c1cn(-c2ccccc2)nc1-c1ccccc1	CSC inhib 165, Beta cell apopt 106
NS(=O)(=O)c1ccc(CNS(=O)(=O)c2ccc(Cl)nc2)cc1	none
CCOc1ccccc1Cn1c(=O)oc2ccc(C)cc21	none
CN1C(=O)/C(=C/c2ccccc2Cl)Sc2ccc(C(=O)N3CCCC3)cc21	ANO1 block 100
O=C(COC(=O)c1ccco1)Nc1ccc([N+](=O)[O-])cc1Cl	TMEM16A act -26 (no result: CSC inhib, ANO1 block)
CCOc1ccccc1CNC(=O)CCc1cn(CC)c2ccccc12	none
O=C(c1ccc(F)cc1)c1ccc(-c2ccc(F)cc2)nc1	none
Cc1ccc(NC(=O)c2ccc(Cl)c(N3C(=O)C=CC3=O)c2)cc1	CSC inhib 79, MC4R antagonist 55
O=C(NC(Cc1ccc(O)cc1)C(=O)N=Nc1c(O)[nH]c2ccccc12)c1ccccc1 (stereo unspecified)	none (no result: CSC inhib, ANO1 block, Beta cell apopt)
FC(F)(F)c1ccc(C2[C@H]3CN(Cc4cccnc4)[C@H](c4ccccc4)C34CC2(c2cccnc2)C4)cc1 (stereo partly specified)	CSC inhib 102
Oc1[nH]c2ccccc2c1N=Nc1ccc(F)cc1	none
Cc1ccccc1Nc1nc(Nc2ccccc2C)nc(SC2=NCCS2)n1	ANO1 block 25
O=C(CSc1nnc(SCc2ccccc2)s1)N/N=C/C=C\c1ccco1	none
O=C(CNC(=O)c1ccco1)OCc1ccccc1F	none (no result: CSC inhib, ANO1 block)
CCC(CC)CN1CCC(CN2C(=S)NC[C@@H]2CC(C)C)CC1	none (no result: TMEM16A act, CSC inhib, ANO1 block, Beta cell apopt)
O=C1NC2(CCC3(CC2)OCCO3)NN1c1ccccc1	none
CCOc1ccccc1C(=O)OCC(=O)Nc1ccc(N2CCCCC2)cc1	none
CCCCC(=O)N1C/C=C\C(c2ccc(OC)cc2)N(Cc2ccc(F)cc2)C(=O)[C@H]1Cc1ccccc1 (stereo partly specified)	Beta cell apopt 99
CCN(CC)N=Nc1ccc(S(N)(=O)=O)cc1	TMEM16A act -6.1
COc1c(OC(C)=O)ccc(/C=C/c2ccc3cccc(OCc4ccccc4)c3n2)c1[N+](=O)[O-]	CSC inhib 87
Cc1nnc(N/N=C/c2cc([N+](=O)[O-])c(N3CCC(C)CC3)cc2N2CCC(C)CC2)n1N	Beta cell apopt 115
O=C(NCc1cccnc1)NC1(C(F)(F)F)Oc2ccc(Cl)cc2O1 (stereo unspecified)	none
O=C(COc1ccccc1)Nc1nc2cc3c(cc2s1)OCO3	none
N/C(=N\NS(=O)(=O)c1ccccc1C(F)(F)F)c1ccccn1	none
C=CCN1C(=O)N/C(=C/c2ccc(N3CCOCC3)o2)C1=O	Beta cell apopt 109 (no result: MC4R barr agon, TMEM16A act, MC4R antagonist)
CCOc1ccc(-c2nnc(-c3ccccc3)o2)cc1	none
Oc1cccc2ccc(/C=C/c3ccccc3Br)nc12	CSC inhib 97
Cc1csc(N/N=C/c2ccc([N+](=O)[O-])cc2)n1	none
CCc1nc2ccc(C(=O)NCCCN3CCCC3=O)cn2c1N(C)Cc1ccc(OC)cc1	none (no result: TMEM16A act, CSC inhib, ANO1 block, Beta cell apopt)
CCOC(=O)c1sc(NC(=O)c2cccnc2)c(C#N)c1C	none
CN(CC(=O)NCCc1ccccc1)S(=O)(=O)c1cccs1	TMEM16A act -5.4
Cc1ccc(S(=O)(=O)NC(C)(C)C)cc1C(=O)OC(C)C(=O)NC1CC1 (stereo unspecified)	none
COc1ccc(C(=O)CNc2ccccc2CO)cc1	none
COc1ccccc1N(C)S(=O)(=O)c1ccc(C(=O)N2CCCc3ccccc32)cc1	none
CC(=O)N1CC(C(=O)Nc2ccc3c(c2)OCO3)Oc2ccccc21 (stereo unspecified)	none (no result: ANO1 block)
OC(COC(c1ccc(F)cc1)c1ccc(F)cc1)CN1CCCC(C(F)(F)F)C1 (stereo unspecified)	none
CC(C)(c1ccccc1)c1ccc(OCCCN2CCNCC2)cc1	CSC inhib 80
CCOc1ccc(N(CC(=O)NCc2ccc(F)cc2)C(=O)c2snc(C(N)=O)c2N)cc1	MC4R barr agon 13
CCn1c(=NC(=O)CS(=O)(=O)c2ccc(C)cc2)sc2cccc(OC)c21	ANO1 block 100 (no result: Beta cell apopt)
O=[N+]([O-])c1ccc(NN=Cc2ccccc2O)nc1	none (no result: CSC inhib, ANO1 block, Beta cell apopt)
C=CCCC(=O)N1C[C@H]2CON(C)[C@H]2C[C@H]1c1cccc(N2CCOCC2)c1	none (no result: TMEM16A act, CSC inhib, ANO1 block, Beta cell apopt)
COc1ccc(-c2ccc3oc(-c4ccc(OC)cc4)c(C#CC4(O)CCCCC4)c3c2)cc1	CSC inhib 77.2
COc1ccccc1/C=C1\SC(=S)N(CCC(=O)Nc2cc(C)on2)C1=O	none
Cc1noc(C)c1NC(=O)N(C)C[C@H]1Oc2ccc(NC(=O)Cn3cnnn3)cc2C(=O)N([C@H](C)CO)C[C@@H]1C	none (no result: CSC inhib, ANO1 block)
CCOC(=O)c1ccc(N/C=C/C(=O)c2ccccc2)cc1	none
Cc1ccc(S(=O)(=O)N2CCCCC2)cc1NC(=O)Cn1ncc(Cl)c(Cl)c1=O	CSC inhib 90 (no result: ANO1 block)
C/C(=N\NC(=O)c1ccc(NS(=O)(=O)c2cccs2)cc1)c1ccccn1	Beta cell apopt 86 (no result: MC4R barr agon, TMEM16A act, MC4R antagonist)
O=C(CCc1ccccc1)N=C1SC2CS(=O)(=O)CC2N1Cc1ccccc1 (stereo unspecified)	MC4R barr agon 8.9
O=[N+]([O-])c1ccc(OCC(O)CN(C2CCCCC2)C2CCCCC2)cc1 (stereo unspecified)	none
COc1ccc(C(=O)CNc2ccccc2C#N)cc1	MC4R barr agon 8.3
CC(=O)NC(c1ccco1)c1cc(F)c2cccnc2c1O (stereo unspecified)	Beta cell apopt 82 (no result: ANO1 block)
Cc1[nH]c2ccccc2c1/C=N/Nc1ccccc1[N+](=O)[O-]	CSC inhib 77
O=C(OCc1ccccc1)N(CCCCN(CCCNCc1ccccc1)C(=O)OCc1ccccc1)CCCNCc1ccccc1	TMEM16A act -5.37 (no result: CSC inhib, ANO1 block, Beta cell apopt)
COc1ccc([N+](=O)[O-])cc1NC(=O)C(C)OC(=O)CSC(C)C(=O)Nc1cc(C)on1 (stereo unspecified)	none
CC(=O)Nc1ccc(NC(=O)CSc2nnc(NC(=O)c3cccc(F)c3)s2)cc1	none
